Source: ChEMBL document CHEMBL5653608 (Br J Pharmacol, 2011)
Calls of active or inactive are those of the source. The calls are words filed in the database; no cut-off is given here.

Assays:
[1] = Clearance in Sprague-Dawley rat at 1 mg/kg, po; format: ADME, organism-based; settings: in vivo
[2] = target: T1, Prostaglandin E2 receptor EP3 subtype (Homo sapiens, UniProt P43115); assay: Antagonist activity at human EP3 receptor expressed in CHO cells assessed as increase in cAMP level incubated for 30 mins followed by agonist addition measured after 90 mins; format: functional, cell-based
T1 sequence (P43115 whole entry): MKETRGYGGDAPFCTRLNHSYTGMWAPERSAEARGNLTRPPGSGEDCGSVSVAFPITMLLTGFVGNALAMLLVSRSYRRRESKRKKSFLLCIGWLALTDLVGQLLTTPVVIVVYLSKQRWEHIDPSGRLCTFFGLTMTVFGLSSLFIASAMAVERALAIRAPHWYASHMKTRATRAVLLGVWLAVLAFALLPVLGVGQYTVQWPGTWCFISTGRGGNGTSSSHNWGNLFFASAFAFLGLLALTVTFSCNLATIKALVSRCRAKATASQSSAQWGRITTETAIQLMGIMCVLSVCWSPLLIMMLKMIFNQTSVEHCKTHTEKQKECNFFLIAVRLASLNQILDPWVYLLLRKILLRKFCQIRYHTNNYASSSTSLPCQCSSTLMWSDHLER

[3] = target: T2, Prostaglandin D2 receptor 2 (Homo sapiens, UniProt Q9Y5Y4); assay: Antagonist activity at human CRTH2 receptor incubated for 30 mins followed by agonist addition measured after 90 mins; format: functional
T2 sequence (Q9Y5Y4 whole entry): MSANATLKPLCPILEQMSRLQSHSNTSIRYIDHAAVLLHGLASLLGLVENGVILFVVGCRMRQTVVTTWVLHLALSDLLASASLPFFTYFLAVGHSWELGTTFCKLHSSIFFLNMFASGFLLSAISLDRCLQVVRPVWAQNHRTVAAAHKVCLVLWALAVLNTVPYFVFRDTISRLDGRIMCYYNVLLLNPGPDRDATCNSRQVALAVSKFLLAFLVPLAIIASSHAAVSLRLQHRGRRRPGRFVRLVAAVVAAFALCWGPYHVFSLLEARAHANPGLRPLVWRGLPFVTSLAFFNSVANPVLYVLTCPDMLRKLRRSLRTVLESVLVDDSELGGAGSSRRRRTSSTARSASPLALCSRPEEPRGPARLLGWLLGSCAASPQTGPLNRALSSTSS
Method in brief: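 CHO reporter cells expressing human CRTH2, run in the DiscoveRx cAMP format. Compound preincubated with cells for 30 min at 37°C, then cells were stimulated with 8 µM forskolin plus agonist for 90 min at 37°C. Cells were lysed at −80°C and cAMP was read by luminescence. IC50 from an unconstrained four-parameter logistic fit.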

[4] = target: Prostaglandin E2 receptor EP2 subtype (Canis lupus familiaris) (UniProt Q9XT82); assay: Binding affinity to dog bronchiole EP2 receptor assessed as equilibrium binding constant incubated for 30 mins followed by agonist addition measured after 90 mins; format: tissue-based; settings: filed as antagonist, time 120.0 min
Sequence of Prostaglandin E2 receptor EP2 subtype (Canis lupus familiaris) (Q9XT82 whole entry): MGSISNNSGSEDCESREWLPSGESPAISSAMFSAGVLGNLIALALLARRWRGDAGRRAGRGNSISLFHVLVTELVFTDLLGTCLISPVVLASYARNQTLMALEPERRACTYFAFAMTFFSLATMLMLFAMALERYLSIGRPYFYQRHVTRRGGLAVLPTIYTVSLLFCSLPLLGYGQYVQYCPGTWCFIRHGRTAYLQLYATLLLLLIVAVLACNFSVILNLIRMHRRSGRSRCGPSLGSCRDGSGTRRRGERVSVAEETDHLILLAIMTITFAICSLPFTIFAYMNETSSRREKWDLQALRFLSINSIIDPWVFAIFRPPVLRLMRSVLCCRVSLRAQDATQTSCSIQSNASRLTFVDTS

[5] = target: Prostaglandin E2 receptor EP2 subtype (Mus musculus) (UniProt Q62053); assay: Binding affinity to mouse trachea EP2 receptor assessed as equilibrium binding constant incubated for 30 mins followed by agonist addition measured after 90 mins; format: tissue-based; settings: filed as antagonist, time 120.0 min
Sequence of Prostaglandin E2 receptor EP2 subtype (Mus musculus) (Q62053 whole entry): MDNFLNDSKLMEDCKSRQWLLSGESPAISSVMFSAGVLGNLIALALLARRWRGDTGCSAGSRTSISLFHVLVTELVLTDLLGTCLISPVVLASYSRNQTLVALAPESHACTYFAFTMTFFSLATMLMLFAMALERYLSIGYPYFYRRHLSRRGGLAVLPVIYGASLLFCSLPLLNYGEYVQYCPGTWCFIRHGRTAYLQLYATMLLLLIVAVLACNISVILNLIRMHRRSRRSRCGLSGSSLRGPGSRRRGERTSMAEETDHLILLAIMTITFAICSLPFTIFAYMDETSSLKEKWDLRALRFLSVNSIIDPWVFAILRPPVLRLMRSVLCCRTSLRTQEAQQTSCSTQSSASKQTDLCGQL

[6] = Induction of relaxation in PGE2-induced carbachol pre-contracted C57BL/6 mouse trachea at 1 to 3 uM incubated for 30 mins relative to control (reference value: 11 +/- 3.2%); format: functional; parameters: scale not given: the % may be the effect or the level left; settings: dose 1-3 µM, 0.5 h
Rattus norvegicus [7] = assay: Effect on butaprost induced cutaneous blood flow in po dosed Sprague-Dawley rat measured upto 95 mins; format: functional, organism-based; settings: dose 1-10 mg/kg
Method in brief: (§1)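 Sprague Dawley rats (442–515 g) dosed orally with compound or vehicle (0.5% methylcellulose/0.1% Tween 80, 1 mL/kg). About 1 h 25 min later rats were placed under isoflurane and the abdomen shaved. Baseline laser Doppler scans were taken every 5 min for 35 min. Then 10 µL s.c. PGE2 (3 µg/mL) or butaprost (30 µg/mL) was injected, and scanning continued 60 min. Responses were vehicle-subtracted and normalized to the final three baselines. Peak and AUC0–60 were calculated.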

[8] = target: T3, Prostaglandin E2 receptor EP1 subtype (Homo sapiens, UniProt P34995); assay: Agonist activity at human EP1 receptor expressed in CHO cells incubated for 30 mins; format: functional, cell-based
T3 sequence (P34995 whole entry): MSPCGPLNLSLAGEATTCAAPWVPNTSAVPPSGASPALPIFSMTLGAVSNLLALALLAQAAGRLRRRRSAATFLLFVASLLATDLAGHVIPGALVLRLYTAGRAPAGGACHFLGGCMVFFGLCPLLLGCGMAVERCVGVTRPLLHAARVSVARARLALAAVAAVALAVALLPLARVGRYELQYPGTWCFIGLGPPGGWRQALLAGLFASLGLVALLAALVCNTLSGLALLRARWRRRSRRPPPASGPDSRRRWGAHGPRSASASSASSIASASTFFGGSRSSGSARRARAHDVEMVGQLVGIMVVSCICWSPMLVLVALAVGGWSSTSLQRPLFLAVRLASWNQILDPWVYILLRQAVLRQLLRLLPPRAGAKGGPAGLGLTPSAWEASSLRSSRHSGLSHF

[9] = Oral bioavailability in Sprague-Dawley rat at 1 mg/kg; format: ADME, organism-based; settings: in vivo
Canis lupus familiaris = species on record: Canis lupus familiaris; assay: Induction of relaxation in PGE2-induced carbachol pre-contracted rings of Beagle dog bronchioles at 3 to 100 nM incubated for 1 hr; format: functional, tissue-based; settings: Bronchiole, dose 3-100 nM
Method in brief: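 Beagle bronchiole rings held at 1 g tension in Krebs at 37°C (with propranolol and phentolamine), primed with 80 mM KCl. Rings were precontracted with 1 µM carbachol, then antagonist (3–100 nM) or vehicle was equilibrated for 1 h. Cumulative PGE2 relaxation curves followed, with final 10 µM nifedipine defining maximal relaxation. KB by the Lew and Angus method.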

[10] = Inhibition of EFS-induced contraction of human myometrium assessed as butaprost IC50 at 10 nM incubated for 60 mins (reference value: 27.8 nM); format: functional, tissue-based
Method in brief: (§2)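 Human myometrial strips (donors aged 24–76) in a 15 mL Krebs bath at 37°C, under EFS at 15 V, 1.5 ms pulses, 10 s every 100 s, at a submaximal 15 Hz. Antagonist (10 or 100 nM) or vehicle was equilibrated for 60 min. Cumulative butaprost (0.1 nM–10 µM) or PGE2 (0.1 nM–3 µM) was given for at least five EFS responses per concentration. pKB was calculated from same-donor concentration ratios.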

[11] = Free plasma concentration in Sprague-Dawley rat at 1 to 10 mg/kg, po measured after 3 hrs; format: ADME, organism-based; settings: in vivo, dose 1-10 mg/kg
Rattus norvegicus [12] = assay: Effect on butaprost-induced cutaneous blood flow in Sprague-Dawley rat assessed as reduction in mean cutaneous blood flow peak response at 10 mg/kg, po measured upto 95 mins; format: functional; parameters: scale not given: the % may be the effect or the level left; settings: 1.583 h; method in brief: as §1
[13] = target: Prostaglandin E2 receptor EP4 subtype (Homo sapiens, UniProt P35408); assay: Agonist activity at human EP4 receptor expressed in CHO cells incubated for 30 mins; format: functional, cell-based
Sequence of Prostaglandin E2 receptor EP4 subtype (P35408 whole entry, the tested form may be a part): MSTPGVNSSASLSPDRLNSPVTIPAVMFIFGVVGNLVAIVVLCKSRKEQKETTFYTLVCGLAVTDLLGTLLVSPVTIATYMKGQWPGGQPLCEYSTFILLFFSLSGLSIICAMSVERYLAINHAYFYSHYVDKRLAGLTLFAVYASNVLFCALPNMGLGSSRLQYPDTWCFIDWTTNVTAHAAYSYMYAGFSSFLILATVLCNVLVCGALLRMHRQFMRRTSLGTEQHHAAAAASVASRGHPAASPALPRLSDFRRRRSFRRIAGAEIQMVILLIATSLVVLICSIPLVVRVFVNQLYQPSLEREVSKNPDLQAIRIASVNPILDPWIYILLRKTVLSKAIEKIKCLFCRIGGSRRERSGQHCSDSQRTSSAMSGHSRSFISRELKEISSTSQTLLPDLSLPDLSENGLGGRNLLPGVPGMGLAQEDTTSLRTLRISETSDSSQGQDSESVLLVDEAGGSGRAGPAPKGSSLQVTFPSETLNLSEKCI
Method in brief: (§3)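 Reporter CHO cells (CRE β-lactamase host) stably expressing the human receptor, suspended in DMEM at 1 × 10^6 cells/mL. Compound in PBS/DMSO/pluronic buffer, preincubated with cells for 30 min at 37°C. In antagonist mode, agonist was then added for 90 min at 37°C; agonist mode used buffer instead. Cells were lysed by freezing, and cAMP was read by DiscoveRx enzyme-fragment luminescence after 4–20 h. Four-parameter logistic fit.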

Thromboxane A2 receptor = target: T4, Thromboxane A2 receptor (Homo sapiens, UniProt P21731); assay: Displacement of [3H]-Iloprost from human TP receptor assessed as inhibition constant incubated for 2 hrs by TopCount NXT counter based analysis
T4 sequence (P21731 whole entry): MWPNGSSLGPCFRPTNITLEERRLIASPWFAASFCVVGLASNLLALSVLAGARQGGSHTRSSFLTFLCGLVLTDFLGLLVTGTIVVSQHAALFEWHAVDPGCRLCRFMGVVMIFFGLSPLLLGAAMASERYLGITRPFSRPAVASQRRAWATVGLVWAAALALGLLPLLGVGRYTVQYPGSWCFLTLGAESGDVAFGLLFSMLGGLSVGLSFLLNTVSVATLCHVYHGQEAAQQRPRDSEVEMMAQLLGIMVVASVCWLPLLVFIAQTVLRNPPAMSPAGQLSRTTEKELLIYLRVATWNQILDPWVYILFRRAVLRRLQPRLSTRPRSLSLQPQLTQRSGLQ

[14] = target: T5, Prostaglandin D2 receptor (Homo sapiens, UniProt Q13258); assay: Antagonist activity at human DP1 receptor expressed in CHO cells incubated for 30 mins followed by agonist addition measured after 90 mins; format: functional, cell-based; method in brief: as §3
T5 sequence (Q13258 whole entry): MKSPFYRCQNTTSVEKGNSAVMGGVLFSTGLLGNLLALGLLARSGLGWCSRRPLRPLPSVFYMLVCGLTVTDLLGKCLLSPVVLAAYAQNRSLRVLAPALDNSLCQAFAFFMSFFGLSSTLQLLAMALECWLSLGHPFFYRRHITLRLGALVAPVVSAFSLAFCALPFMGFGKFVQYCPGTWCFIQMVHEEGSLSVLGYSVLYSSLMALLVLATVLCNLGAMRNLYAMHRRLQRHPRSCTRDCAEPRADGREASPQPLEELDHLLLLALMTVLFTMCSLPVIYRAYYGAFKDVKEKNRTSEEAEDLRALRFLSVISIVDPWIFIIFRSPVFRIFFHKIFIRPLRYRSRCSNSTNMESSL

[15] = Displacement of [3H]-Iloprost from human LTB4 receptor assessed as inhibition constant incubated for 2 hrs by TopCount NXT counter based analysis
[16] = Free plasma concentration in Sprague-Dawley rat at 1 to 10 mg/kg, po measured after 1.5 hrs; format: ADME, organism-based; settings: in vivo, dose 1-10 mg/kg
[17] = target: Prostaglandin F2-alpha receptor (Homo sapiens, UniProt P43088); assay: Displacement of [3H]-Iloprost from human FP receptor assessed as inhibition constant incubated for 2 hrs by TopCount NXT counter based analysis
Sequence of Prostaglandin F2-alpha receptor (P43088 whole entry): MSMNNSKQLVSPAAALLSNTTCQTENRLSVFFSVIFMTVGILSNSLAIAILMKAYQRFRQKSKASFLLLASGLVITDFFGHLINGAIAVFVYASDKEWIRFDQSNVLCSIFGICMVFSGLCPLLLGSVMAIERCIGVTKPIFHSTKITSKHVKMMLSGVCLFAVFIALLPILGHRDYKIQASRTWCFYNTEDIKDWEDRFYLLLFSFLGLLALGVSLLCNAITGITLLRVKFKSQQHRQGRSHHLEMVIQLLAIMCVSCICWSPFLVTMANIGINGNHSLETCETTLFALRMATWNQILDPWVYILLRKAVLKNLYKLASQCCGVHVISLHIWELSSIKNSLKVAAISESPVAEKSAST

Prostacyclin receptor = Prostacyclin receptor (Homo sapiens, UniProt P43119); assay: Displacement of [3H]-Iloprost from human IP receptor assessed as inhibition constant incubated for 2 hrs by TopCount NXT counter based analysis
Sequence of Prostacyclin receptor (P43119 whole entry): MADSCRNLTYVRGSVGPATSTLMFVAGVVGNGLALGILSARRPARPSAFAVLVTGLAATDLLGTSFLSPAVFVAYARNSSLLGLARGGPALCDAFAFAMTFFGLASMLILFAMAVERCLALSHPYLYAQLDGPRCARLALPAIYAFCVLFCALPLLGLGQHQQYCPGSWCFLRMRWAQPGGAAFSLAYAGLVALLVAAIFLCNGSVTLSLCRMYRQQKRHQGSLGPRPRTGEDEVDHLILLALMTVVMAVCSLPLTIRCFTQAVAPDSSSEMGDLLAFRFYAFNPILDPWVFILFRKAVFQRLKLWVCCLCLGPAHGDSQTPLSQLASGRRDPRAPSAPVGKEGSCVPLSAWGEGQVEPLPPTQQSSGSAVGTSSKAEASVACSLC
Method in brief: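 Radioligand displacement with [3H]iloprost (20 µL of a 100 nM stock), using HEK membranes expressing human IP (10 µg per well). Buffer was 10 mM HEPES, 10 mM MgCl2, 1 mM EDTA, pH 7.4, with top concentration 10 µM. Nonspecific binding was defined with 10 µM carbacyclin. Incubated 2 h at room temperature with shaking, then filtered on GF/B, washed cold and counted by scintillation. FP, TP and LTB4 assays were run externally.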

Rattus norvegicus [18] = assay: Effect on butaprost-induced cutaneous blood flow in Sprague-Dawley rat assessed as reduction in mean cutaneous blood flow peak response by measuring AUC(0 to 60 mins) at 10 mg/kg, po measured upto 95 mins; format: functional; parameters: scale not given: the % may be the effect or the level left; settings: 1.583 h; method in brief: as §1
[19] = Volume of distribution in Sprague-Dawley rat at 1 mg/kg, po; format: ADME, organism-based; settings: in vivo
[20] = target: T1, Prostaglandin E2 receptor EP3 subtype; assay: Agonist activity at human EP3 receptor expressed in CHO cells incubated for 30 mins; format: functional, cell-based
[21] = Terminal half life in Sprague-Dawley rat at 1 mg/kg, po; format: ADME, organism-based; settings: in vivo, read-out: beta t1/2 (converted)
[22] = target: T3, Prostaglandin E2 receptor EP1 subtype; assay: Antagonist activity at human EP1 receptor expressed in CHO cells assessed as increase in cAMP level incubated for 30 mins followed by agonist addition measured after 90 mins; format: functional, cell-based
[23] = Induction of relaxation in PGE2-induced carbachol pre-contracted C57BL/6 mouse trachea incubated for 30 mins; format: functional, tissue-based
Method in brief: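 Male C57BL/6 tracheal rings at 0.35 g tension in Krebs (95% O2/5% CO2, 37°C). Rings were precontracted with 10 µM carbachol before cumulative half-log PGE2 (0.1 nM–30 µM). Curves were repeated in the same ring after 30 min with 3 nM antagonist or DMSO, and 10 µM forskolin set maximal relaxation. pKB = log(CR−1) − log[B].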

[24] = Inhibition of EFS-induced contraction of human myometrium assessed as butaprost IC50 at 100 nM incubated for 60 mins (reference value: 27.8 nM); format: functional, tissue-based; method in brief: as §2
[25] = Induction of relaxation in PGE2-induced carbachol pre-contracted C57BL/6 mouse trachea at 100 nM incubated for 30 mins relative to control (reference value: 11 +/- 3.2%); format: functional; parameters: scale not given: the % may be the effect or the level left; settings: 0.5 h
Mus musculus = species on record: Mus musculus; assay: Induction of relaxation in PGE2-induced carbachol pre-contracted C57BL/6 mouse trachea at 1 to 3 nM incubated for 30 mins; settings: dose 1-3 nM

Work on COc1ccc2cc(OCC3(C(=O)O)CN(C(=O)c4ccc(F)cc4)C3)ccc2c1 [PF-04418948] yielded a CL/F [1] of 0.3 mL/min/kg, an IC50 [2] of over 10 µM and an IC50 [3] of 32 µM. For the same compound, the Kb [4] was 0.0025 µM, the Kb [5] was 0.0013 µM and the Activity [6] was 73.5%. The Activity (Rattus norvegicus [7]) was “Dose-Dependent Effect”, the EC50 [8] was over 10 µM and the bioavailability [9] was 78%. For the same compound, the Activity (Canis lupus familiaris) was “Active”, the IC50 [10] was 0.054 µM and the “Cp(f)” value [11] was 94 nM. It also gave an Activity (Rattus norvegicus [12]) of 41%, an EC50 [13] of over 33.3 µM and a Ki (Thromboxane A2 receptor) of over 10 µM. For the same compound, the IC50 [14] was over 32.8 µM, the Ki [15] was 4.8 µM and the “Cp(f)” value [16] was 170 nM. It also gave a Ki [17] of over 10 µM, a Ki (Prostacyclin receptor) of over 10 µM and an Activity (Rattus norvegicus [18]) of 61%. The Vd [19] was 0.1 L/kg, the EC50 [20] was over 10 µM and the half-life [21] was 8.8 h. The IC50 [22] was over 10 µM, the IC50 [23] was 0.0027 µM and the IC50 [24] was 0.353 µM. For the same compound, the Activity [25] was 106.8% and the Activity (Mus musculus) was “Active”.
